Measured values reported in ChEMBL document CHEMBL2169868, “Flavone-based novel antidiabetic and antidyslipidemic agents” (J Med Chem, 2012).
Activity calls are given as the source filed them. The calls are words filed in the database; no cut-off is given here.

Experiments:
Type in all cases: functional
Parameters in all cases: scale not given: the % may be the effect or the level left
Rattus norvegicus [1] = experiment: Antidiabetic activity in sucrose loaded Wistar rat model assessed as reduction in glucose levels at 100 mg/kg, po
Rattus norvegicus [2] = experiment: Antihyperlipidemic activity in Triton-induced dyslipidemic Wistar rat model assessed as reduction in cholesterol level at 100 mg/kg, po
Summary of the method: (§1)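 Male Wistar rats, 8−10 weeks, about 160 g, fed normal pellet diet. Triton X-100 given at 400 mg/kg ip; compound given orally in 1% gum acacia. Retro-orbital blood taken 18 h after Triton and serum separated at 1500g for 10 min. TG and cholesterol measured by kit. Mean % change versus dyslipidemic control, 5 animals.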

Rattus norvegicus [3] = experiment: Antidiabetic activity in sucrose challenged streptozotocin-induced diabetic Sprague-Dawley rat model assessed as reduction in glucose levels at 100 mg/kg, po measured after 5 hrs
Rattus norvegicus [4] = experiment: Antidiabetic activity in sucrose challenged streptozotocin-induced diabetic Sprague-Dawley rat model assessed as reduction in glucose levels at 100 mg/kg, po measured after 24 hrs
Rattus norvegicus [5] = experiment: Antihyperlipidemic activity in Triton-induced dyslipidemic Wistar rat model assessed as reduction in phospholipid level at 100 mg/kg, po; summary of the method: as §1
Rattus norvegicus [6] = experiment: Antihyperlipidemic activity in Triton-induced dyslipidemic Wistar rat model assessed as reduction in triglyceride level at 100 mg/kg, po; summary of the method: as §1

| SMILES | Activity (Rattus norvegicus [1]) | Activity (Rattus norvegicus [2]) [%] | Activity (Rattus norvegicus [3]) | Activity (Rattus norvegicus [4]) | Activity (Rattus norvegicus [5]) [%] | Activity (Rattus norvegicus [6]) [%] |
| --- | --- | --- | --- | --- | --- | --- |
| CC(C)(C)NCC(O)COc1ccc2c(=O)cc(-c3ccc(OCc4ccccc4)c(OCc4ccccc4)c3)oc2c1 (centres undefined) | 15.9% | 23 | 11.8% | 0.89% | 12 | 16 |
| Cc1ccc(COc2cc(OCc3ccc(C)cc3)cc(-c3cc(=O)c4ccc(OCC(O)CNC(C)(C)C)cc4o3)c2)cc1 (centres undefined) | 13.6% | 11.2 | – | – | 16.2 | 12.8 |
| Cc1ccc(COc2cc(OCc3ccc(C)cc3)cc(-c3cc(=O)c4ccc(OCC(O)CNCc5ccccc5)cc4o3)c2)cc1 (centres undefined) | 32% | 16.5 | 26.2% | 17.9% | 20.8 | 27.2 |
| CC(C)NCC(O)COc1ccc2c(=O)cc(-c3cc(OCc4ccccc4Cl)cc(OCc4ccccc4Cl)c3)oc2c1 (centres undefined) | 12.6% | 12.1 | 6.83% | inactive | 20.2 | 30.2 |
| CC(C)NCC(O)COc1ccc2c(=O)cc(-c3ccc(O)c(O)c3)oc2c1 (centres undefined) | inactive | 15 | – | – | 13 | 19 |
| Cc1ccc(COc2cc(OCc3ccc(C)cc3)cc(-c3cc(=O)c4ccc(OCC(O)CNC(C)C)cc4o3)c2)cc1 (centres undefined) | 51.6% | 20.3 | 22.8% | 11.9% | 26.5 | 25.6 |
| CC(C)NCC(O)COc1ccc2c(=O)cc(-c3ccc(OCc4ccccc4)c(OCc4ccccc4)c3)oc2c1 (centres undefined) | 17.9% | 16 | 12.4% | 2.34% | 5 | 14 |
| CC(C)(C)NCC(O)COc1ccc2c(=O)cc(-c3ccc(O)c(O)c3)oc2c1 (centres undefined) | inactive | 21 | – | – | 23 | 25 |
| CC(C)NCC(O)COc1ccc2c(=O)cc(-c3cc(OCc4ccccc4)cc(OCc4ccccc4)c3)oc2c1 (centres undefined) | inactive | 13 | 7.86% | 2.23% | 8 | 11 |
| CC(C)(C)NCC(O)COc1ccc2oc(-c3ccc(O)c(O)c3)cc(=O)c2c1 (centres undefined) | – | 24 | inactive | inactive | 23 | 25 |
| COc1ccc(-c2cc(=O)c3ccc(OCC(O)CN4CCN(c5ccccc5)CC4)cc3o2)cc1OC (centres undefined) | – | 23 | 4.35% | 2.34% | 22 | 19 |
| CC(C)(C)NCC(O)COc1ccc2c(=O)cc(-c3cc(OCc4ccccc4Cl)cc(OCc4ccccc4Cl)c3)oc2c1 (centres undefined) | 14.8% | 12.5 | 7.48% | inactive | 11.3 | 18.7 |
| COc1cc(OC)cc(-c2cc(=O)c3ccc(OCC(O)CNC(C)(C)C)cc3o2)c1 (centres undefined) | inactive | 21 | 4.86% | 2.36% | 19 | 17 |
| COc1cc(OC)cc(-c2cc(=O)c3ccc(OCC(O)CN4CCN(c5ccccc5)CC4)cc3o2)c1 (centres undefined) | inactive | 14.3 | – | – | 12.8 | 17.3 |
| COc1cc(OC)cc(-c2cc(=O)c3ccc(OCC(O)CNC(C)C)cc3o2)c1 (centres undefined) | – | 17 | inactive | inactive | 21 | 24 |
